# In the library only some 11% were active in any assay of this set; here they are far more common.
# mHtt clearance: mutant huntingtin protein clearance; HeLa Exon1htt(103Q)mCFP, aggregate imaging; zero = plate's median compound well; inhibition, % at 1.5 µM; 0.42% of 47,000 active;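 active means inhibition of aggregate fluorescence above about 70%, also judged a hit by eye on the cell image, limit read from the data, passing the limit was not always enough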;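 further: cells exposed to compound for three days before fixation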
# M1 antagonist: blocks the rat M1 muscarinic receptor response to acetylcholine; CHO-M1 cells, Fluo-4 calcium, ACh EC80 antagonist mode; stronger effect = lower value; B-score at 10 µM; 3.4% of 64,000 active;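 active means calcium fluorescence response, raw or row-and-column corrected B-score, differing from the plate sample mean either way at a set confidence level, mostly lower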
# M1 ag: agonists of M1 muscarinic receptor; CHO-M1 cells, Fluo-4 calcium fluorescence, agonist mode; stronger effect = higher value; B-score at 10 µM; 3% of 64,000 active;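 active means fluorescence rise, raw or as B-score row- and column-corrected plate score, outside the 99.7% band of its plate's samples, either direction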
# SF-1 act: activators of human nuclear receptor SF-1 | CHO-K1 Gal4-SF-1 LBD luciferase reporter; % increase over DMSO SF-1-specific signal | activation, % at 10 µM | 1.9% of 65,000 active | AID 522;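 active means activation above the mean activation of all tested compounds plus 3 SD, cut at about 50% in these data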
# Target sequence (Q13285 whole entry, looked up, the tested form may be a part): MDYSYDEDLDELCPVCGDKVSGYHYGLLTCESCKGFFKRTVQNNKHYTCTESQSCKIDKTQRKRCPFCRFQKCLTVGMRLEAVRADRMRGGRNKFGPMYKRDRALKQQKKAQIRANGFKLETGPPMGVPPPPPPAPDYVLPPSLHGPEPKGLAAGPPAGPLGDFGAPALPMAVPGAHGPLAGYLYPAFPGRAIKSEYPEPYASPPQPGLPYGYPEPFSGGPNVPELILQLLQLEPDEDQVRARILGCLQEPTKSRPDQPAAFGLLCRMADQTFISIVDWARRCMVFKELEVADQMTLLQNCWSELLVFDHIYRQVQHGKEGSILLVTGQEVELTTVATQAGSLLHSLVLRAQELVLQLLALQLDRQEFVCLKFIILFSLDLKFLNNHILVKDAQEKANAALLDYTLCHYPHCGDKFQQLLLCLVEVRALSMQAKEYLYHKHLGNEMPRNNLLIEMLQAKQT
#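 material = CHO-K1 cells with Gal4–hSF-1 LBD chimera plus Gal4-driven luciferase | compound = 10 µM single point, 1% DMSO | incubation = 20 h compound exposure at 37 °C after 1 h cell settling | measured by = SteadyLite luciferase luminescence | evaluation = percent activation relative to DMSO median and mock-transfected background | control set = DMSO negative control and −SF1 background wells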
# RORA act: RORA (human) activation. 1.5% of 65,000 active. CHO-K1 Gal4-RORA LBD luciferase reporter, luminescence; percent increase over mock-subtracted basal signal. P35398. activation, % at 10 µM;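 active means activation above the mean of all tested compounds plus 3 SD, cut at about 49% in these data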;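 further: 0% = DMSO-treated RORA cells and 100% = added signal equal to DMSO minus mock-transfected cells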
# D1 mod: allosterically modulates the human D1 dopamine receptor | HEK293 D1, CRE-luciferase, dopamine EC30 potentiation; actives deviate in either direction | P21728 | AID 641 | B-score at 10 µM | 5.9% of 58,000 active;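 active means luminescence count or its row- and column-corrected plate score outside the 99.7% band of the plate's sample wells, on either side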
# D1 PAM confirm: confirmation of human D1 dopamine receptor allosteric modulators; shares compounds with D1 mod; HEK293 D1 CRE-luciferase, dopamine EC30 potentiation; stronger effect = higher value; luminescence at 10 µM; 88% of 2,200 active; AID 642;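 active means luminescence in either of two replicates above the same-plate mean plus 3 SD of the low-dose dopamine control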
# D1 no dopamine: D1 (human) signaling in absence of dopamine; AID 646; 0.8% of 1,900 active; shares compounds with D1 mod; HEK293 D1 CRE-luciferase, luminescence, no dopamine; stronger effect = higher value; luminescence at 10 µM; in the data active means luminescence above about 3900
# Isoprot counter: isoproterenol response counter-screen activity for D1 modulators; shares compounds with D1 mod; HEK293 D1 CRE-luciferase, isoproterenol EC30 counter-screen; AID 647; 63% of 2,200 active; calls only at 10 µM;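 active means luminescence in either replicate above plate mean of wells with a partly effective reference agonist dose plus 3 SD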;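 further: isoproterenol raises cAMP through native beta-adrenoceptor Gs so signal bypasses D1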
# * = called active by the depositor; i = inactive; . = no result shown; + = active, no number.
SMILES,mHtt clearance,M1 antagonist,M1 ag,SF-1 act,RORA act,D1 mod,D1 PAM confirm,D1 no dopamine,Isoprot counter
C=CCN1C(=O)C2C(C(=O)NC)C3C=CC2(O3)C1C(=O)NCc1ccc(OC)cc1 (stereo unspecified),.,0.67,0.35,-10,0,1.2,.,.,.
COC(=O)C(C(=O)NCC1CCCO1)C1CCCC1 (stereo unspecified),0,.,.,.,.,.,.,.,.
Cc1ccccc1Cn1c(=O)c2c(nc3n2CCN3Cc2ccco2)n(C)c1=O,.,0.034,0.011,-6,-18,0.058,.,.,.
Cc1noc(C)c1CSCC(=O)OCC(=O)NC1CCCCC1,.,0.81,0.56,8,1,0.0055,.,.,.
OCC1CCCN1C(=S)Nc1ccccc1 (stereo unspecified),49,.,.,.,.,.,.,.,.
COc1ccc(-c2nn3c(-c4ccccc4)nnc3s2)cc1,-24,-0.71,0.27,-12,-9,5.5*,11796*,1844,+
CCOc1ccc(CCNC(=O)CCN2C(=O)COc3ccccc32)cc1OCC,.,-0.013,0.21,-16,2,2.7*,9680*,1836,+
Brc1cc2c(cc1Cn1c(-c3cncs3)nc3ccccc31)OCO2,.,0.61,0.36,6,4,20*,14624*,1768,+
Cc1nc2cccc(C(=O)NC3CCCCC3)c2o1,-66,-0.81,0.079,7,7,14*,19668*,.,+
O=C(CCc1ccc(CCC(=O)c2cccs2)s1)c1cccs1,.,-0.96,-0.26,10,18,3.4*,11800*,1636,i
Cc1sc2c(c1C)c(=O)nc1scc(C)n12,40,.,.,.,.,.,.,.,.
CC(C)(CS(=O)(=O)[O-])NC(=O)CC[N+](C)(C)CCO,3,.,.,.,.,.,.,.,.
Cc1cc(Nc2ccc(C)c(F)c2)n2ncnc2n1,.,0.0089,-0.35,2,-5,3.3*,5852,1648,i
Cc1cc(C)c(C#N)c(SCc2ccc(C#N)cc2)n1,15,-1,1.3,-10,-8,7.4*,7996*,1632,i
CCCCCCn1c(SCC(=O)OC)nc2c1c(=O)[nH]c(=O)n2C,.,-0.087,-0.51,1,12,4.7*,5408,1472,+
CCCCn1c(SCc2ccc(Cl)cc2)nc2c1c(=O)[nH]c(=O)n2C,.,0.31,0.35,-8,-23,7.4*,25640*,1752,+
Cc1nc2sc(C(c3ccc(F)cc3)N3CCN(C(=O)c4ccco4)CC3)c(O)n2n1 (stereo unspecified),.,.,.,-6,3,1.6,.,.,.
CCOC(=O)N1CCC(NS(=O)(=O)c2ccc3c(c2)oc(=O)n3C)CC1,2,-0.35,-1.6,-7,15,0.067,.,.,.
CCn1cc(C2=NOC(C(=O)Nc3ccc4c(c3)OCO4)C2)c(C)n1 (stereo unspecified),.,1.2,-1.7,0,1,6.6*,8608*,1720,+
NC(=O)c1ccccc1NC(=O)CCCN1C(=O)CCC1=O,-52,0.28,-0.32,-4,-15,-0.013,.,.,.
CCOC(=O)c1sc2nccc(N(C)C)c2c1N=CNOCc1ccccc1,20,.,.,.,.,.,.,.,.
COc1ccc(Cc2nn3c(-c4ccccc4Br)nnc3s2)cc1,.,-0.34,0.5,-10,-4,5.4*,8536*,1392,+
CCOC(=O)Cc1cnc(NC(=O)Cn2nnc(-c3ccc(OCC)cc3)n2)s1,.,-1,-0.0095,25,0,0.13,.,.,.
NC(=O)c1cc(Br)cc2c3c([nH]c12)CCCC3,.,-2.1,-0.016,7,23,3.9*,11200*,1388,+
CCC1Oc2ccc(C)cc2N(CC(=O)NCCN2C(C)CCCC2C)C1=O (stereo unspecified),.,-1.8,0.32,-7,22,5*,4656,1552,i
SMILES,mHtt clearance,M1 antagonist,M1 ag,SF-1 act,RORA act,D1 mod,D1 PAM confirm,D1 no dopamine,Isoprot counter
O=C(Nc1ccccn1)C(NS(=O)(=O)c1cccc2nsnc12)c1ccccc1 (stereo unspecified),.,-1.5,-1.2,-7,-5,-0.39,.,.,.
C=CCn1c2ccccc2c2nnc(SCC(=O)OCN3C(=O)c4ccccc4C3=O)nc21,-24,.,.,.,.,.,.,.,.
COc1ccc(-c2c(C)n([O-])c3c([n+]2=O)CCC3)cc1OC,-20,0.51,-0.022,4,-19,2.3*,4884,1632,i
COc1oc(-c2ccccc2)nc1C(F)(F)F,-43,0.34,-0.85,3,-24,-0.15,.,.,.
Cn1ncc(N=Cc2ccccc2)c1C(=O)Nc1cccc(Cl)c1,-2,.,.,.,.,.,.,.,.
O=C(CCSCCc1ccccn1)Nc1ccc(Br)cn1,-18,.,.,.,.,.,.,.,.
CCN(CC(=O)Nc1c(C(=O)OC)[nH]c2ccccc12)c1ccc2c(c1)OCO2,.,0.8,1.8,4,-7,8.3*,11912*,1772,+
CC(C)C1N=C2c3ccccc3N=C(SCC#N)N2C1=O (stereo unspecified),.,0.46,-0.28,7,-9,5.1*,10160*,1524,i
CSc1nc2c(c(=O)n1-c1ccccc1)SCC2,.,0.52,0.8,-8,1,2.7*,11540*,1796,i
N#Cc1nc(-c2ccccc2Cl)oc1NCc1ccco1,37,0.88,0.0085,-6,8,4.7*,12632*,1648,+
CCOC(=O)c1ccc(Oc2nc(NC)nc(OC)n2)cc1,.,2.7*,-0.5,19,-2,3.8*,9704*,1500,+
CCn1ncc(C2=NOC(C(=O)NCc3ccccc3)C2)c1C (stereo unspecified),.,0.15,0.81,30,9,7.7*,12364*,1760,i
O=C(c1cccs1)N1CCN(C/C=C/c2ccccc2)CC1,.,-0.58,-1,19,13,0.83,.,.,.
C=CCn1c(-c2cccs2)nc2ccccc21,16,0.34,-0.26,-4,17,-0.032,.,.,.
COC(=O)c1ccc(CSc2nc3ccccc3c(=O)n2Cc2ccco2)o1,.,-0.22,0.00064,-13,-9,6.5*,9240*,1456,+
CC(=O)NCCn1c(SCc2cc(=O)n3cc(Cl)ccc3n2)nc2ccccc2c1=O,20,1.6,-1,-6,-5,3.7*,8148*,1496,+
CCc1nc2ccccc2n1Cc1ccc(OC)c(OC)c1,.,-0.2,0.45,4,-22,6.2*,18880*,1604,+
Cc1c(-c2ccc(F)cc2)nc(N)c(C#N)c1-c1ccco1,37,-0.41,-1.9,3,-6,5.8*,8280*,.,i
O=C(c1cnn2c(C(F)(F)F)cc(-c3ccco3)nc12)N1CCc2ccccc2C1,-8,0.097,0.2,-32,-6,0.36,.,.,.
COc1ccc(-c2noc(CN(C(=O)c3ccc(OC(C)=O)cc3)C(C)C)n2)cc1OC,15,-0.46,-0.18,-4,-13,3.9*,7848*,1480,+

# Screening data (PubChem BioAssay)
